Test results taken from ChEMBL document CHEMBL4813974 (Eur J Med Chem, 2021).
Activity calls are given as the source filed them. No cut-off for these calls is given here.

Key:
Neutral ceramidase = Neutral ceramidase (Homo sapiens, UniProt Q9NR71); test: Inhibition of human ASAH2 stably over expressed in human A-375 cell lysate using RBM14C24 fluorogenic substrate measured at 20 uM at pH 7.5 by fluorescence spectrophotometry; format: subcellular
[1] = target: T1, Acid ceramidase (Homo sapiens) (UniProt Q13510); test: Inhibition of human ASAH1 stably over expressed in human A-375 cell lysate using RBM14C12 fluorogenic substrate measured at 1:1 compound to substrate molar ratio at pH 4.5 by fluorescence spectrophotometry; format: subcellular
T1 sequence (whole entry): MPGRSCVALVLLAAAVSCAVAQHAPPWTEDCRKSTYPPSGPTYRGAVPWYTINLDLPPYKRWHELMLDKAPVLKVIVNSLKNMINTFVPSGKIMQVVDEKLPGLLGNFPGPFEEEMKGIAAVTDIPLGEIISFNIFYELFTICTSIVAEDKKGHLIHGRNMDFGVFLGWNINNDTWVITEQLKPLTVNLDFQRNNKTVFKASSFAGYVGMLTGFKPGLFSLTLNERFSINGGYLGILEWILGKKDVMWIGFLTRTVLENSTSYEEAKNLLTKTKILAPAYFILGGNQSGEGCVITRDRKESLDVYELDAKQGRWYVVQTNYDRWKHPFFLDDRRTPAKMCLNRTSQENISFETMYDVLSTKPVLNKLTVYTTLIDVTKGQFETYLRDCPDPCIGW

[2] = target: T1, Acid ceramidase (Homo sapiens); test: Inhibition of human ASAH1 stably over expressed in human A-375 cell lysate using RBM14C12 fluorogenic substrate measured at 2:1 compound to substrate molar ratio at pH 4.5 by fluorescence spectrophotometry; format: subcellular
[3] = target: T2, Alkaline ceramidase 3 (Mus musculus) (UniProt Q9D099); test: Inhibition of ACER3 in ASAH2-null mouse embryonic fibroblast lysate using RBM14C16 fluorogenic substrate measured at 1:1 substrate to compound molar ratio at pH 9 in presence of Ca2+ by fluorescence spectrophotometry; details: MEF
T2 sequence (whole entry): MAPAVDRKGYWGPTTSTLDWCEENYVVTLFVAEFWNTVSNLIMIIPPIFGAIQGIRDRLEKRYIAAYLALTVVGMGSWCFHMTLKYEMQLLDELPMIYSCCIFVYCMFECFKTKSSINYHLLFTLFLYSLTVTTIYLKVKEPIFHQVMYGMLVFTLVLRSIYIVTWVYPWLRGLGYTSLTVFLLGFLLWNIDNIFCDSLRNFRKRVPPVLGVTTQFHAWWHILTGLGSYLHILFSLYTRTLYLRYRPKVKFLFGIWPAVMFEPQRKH

[4] = target: Neutral ceramidase (Mus musculus) (UniProt Q9JHE3); test: Inhibition of ASAH2 in wild type mouse intact embryonic fibroblast using RBM14C16 fluorogenic substrate measured at pH 7.5 incubated for 3 hrs by fluorescence spectrophotometry; details: MEF
In short: (§1)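 Intact MEF (ASAH2-null or wild type) seeded at 2x10^4 cells/well 24 h before the assay. Then given RBM14C16 (10 μM) plus a range of compound concentrations, added together, in DMEM 10% FBS for 3 h at 37 °C. Stopped with MeOH, oxidized with NaIO4 at pH 10.6, umbelliferone fluorescence read at 355/460 nm. Normalized to SRB protein; three experiments in triplicate.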

[5] = target: T2, Alkaline ceramidase 3 (Mus musculus); test: Inhibition of ACER3 in ASAH2-null mouse intact embryonic fibroblast using RBM14C16 fluorogenic substrate measured at pH 9 for 3 hrs by fluorescence spectrophotometry; details: MEF; in short: as §1

Neutral ceramidase, sequence (Q9NR71 whole entry): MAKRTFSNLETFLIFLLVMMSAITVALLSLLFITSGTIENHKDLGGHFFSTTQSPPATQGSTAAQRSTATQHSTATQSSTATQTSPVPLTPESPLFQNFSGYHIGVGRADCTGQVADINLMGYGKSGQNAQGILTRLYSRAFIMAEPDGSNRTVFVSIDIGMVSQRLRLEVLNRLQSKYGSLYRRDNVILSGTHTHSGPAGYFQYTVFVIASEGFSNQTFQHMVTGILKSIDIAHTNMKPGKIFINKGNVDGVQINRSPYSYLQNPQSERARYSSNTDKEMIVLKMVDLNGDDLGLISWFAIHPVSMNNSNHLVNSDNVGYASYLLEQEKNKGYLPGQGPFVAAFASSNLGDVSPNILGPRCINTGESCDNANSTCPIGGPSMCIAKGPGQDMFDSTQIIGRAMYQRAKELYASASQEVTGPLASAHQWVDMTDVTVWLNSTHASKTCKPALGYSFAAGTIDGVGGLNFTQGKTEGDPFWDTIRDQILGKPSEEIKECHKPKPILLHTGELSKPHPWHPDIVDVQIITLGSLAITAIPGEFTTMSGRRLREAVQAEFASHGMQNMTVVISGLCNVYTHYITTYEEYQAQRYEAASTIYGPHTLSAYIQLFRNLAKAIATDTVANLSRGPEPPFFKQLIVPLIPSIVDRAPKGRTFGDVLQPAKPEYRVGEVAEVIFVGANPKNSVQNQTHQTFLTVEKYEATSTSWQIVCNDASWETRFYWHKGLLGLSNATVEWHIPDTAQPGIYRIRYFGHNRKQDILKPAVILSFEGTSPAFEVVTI
Neutral ceramidase (Mus musculus), sequence (Q9JHE3 whole entry): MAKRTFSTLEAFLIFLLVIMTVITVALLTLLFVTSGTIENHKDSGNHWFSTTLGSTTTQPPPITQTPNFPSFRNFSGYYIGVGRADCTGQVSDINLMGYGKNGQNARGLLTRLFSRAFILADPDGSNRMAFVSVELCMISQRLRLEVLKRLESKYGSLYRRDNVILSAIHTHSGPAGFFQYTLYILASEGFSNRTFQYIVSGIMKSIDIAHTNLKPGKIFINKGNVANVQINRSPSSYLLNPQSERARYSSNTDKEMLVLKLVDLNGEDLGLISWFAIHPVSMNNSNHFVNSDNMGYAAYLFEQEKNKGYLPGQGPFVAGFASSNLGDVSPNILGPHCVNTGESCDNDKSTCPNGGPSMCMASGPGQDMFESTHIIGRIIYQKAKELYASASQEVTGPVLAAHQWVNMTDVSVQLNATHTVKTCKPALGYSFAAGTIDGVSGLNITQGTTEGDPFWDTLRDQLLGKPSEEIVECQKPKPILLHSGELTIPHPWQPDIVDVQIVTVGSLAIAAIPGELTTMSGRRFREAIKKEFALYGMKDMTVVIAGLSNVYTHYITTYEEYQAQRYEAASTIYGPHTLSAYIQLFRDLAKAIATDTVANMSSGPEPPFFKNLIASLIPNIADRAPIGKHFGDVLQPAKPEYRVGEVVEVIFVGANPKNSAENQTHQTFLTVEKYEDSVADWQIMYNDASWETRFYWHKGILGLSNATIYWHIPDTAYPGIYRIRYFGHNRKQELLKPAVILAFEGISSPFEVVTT

Structure (SMILES) | inhibition [2] | inhibition [3] | other results
CCCCCCCCCCCC/C=C/[C@@H](O)[C@@H](C)NC(=O)c1ccc(OCCCCCOCOC)cc1 |  |  | inhibition (Neutral ceramidase): inactive; inhibition [1]: inactive
CCCCCCCCCCCC/C=C/[C@@H](O)[C@@H](C)NC(=O)c1ccc(OCCCCCCC)cc1 |  |  | inhibition (Neutral ceramidase): inactive; inhibition [1]: inactive
CCCCCCCCCCCCCC[C@H](O)[C@H](C)NC(=O)c1ccc(CCCCCCC)cc1 | inactive | inactive | 
CCCCCCCCCCCCCC[C@H](O)[C@@H](C)NC(=O)CBr | inactive | inactive | 
CCCCCCCCCCCC/C=C/[C@H](O)[C@@H](C)NC(=O)C(C)(C)C | inactive | inactive | 
CCCCCCCCCCCC/C=C/[C@@H](O)[C@@H](C)NC(=O)c1ccc(CCCCC)cc1 |  |  | inhibition (Neutral ceramidase): inactive; inhibition [1]: inactive
CCCCCCCCCCCCCC[C@H](O)[C@@H](C)NC(=O)CCCCCCC | inactive | inactive | 
CCCCCCCCCCCC/C=C/[C@@H](O)[C@@H](C)NC(=O)c1ccc(CCC)cc1 |  |  | inhibition (Neutral ceramidase): inactive; inhibition [1]: inactive
CCCCCCCCCCCC/C=C/[C@@H](O)[C@@H](C)NC(=O)c1ccc(OCCCCCCCOCOC)cc1 |  |  | inhibition (Neutral ceramidase): inactive; inhibition [1]: inactive
CCCCCCCCCCCCCC[C@H](O)[C@@H](C)N | inactive | inactive | 
CCCCCCCCCCCC/C=C/[C@H](O)[C@H](C)NC(=O)c1ccc(CCCCCCC)cc1 | inactive | inactive | 
CCCCCCCCCCCCCC[C@H](O)[C@H](C)NC(=O)CBr | inactive | inactive | 
CCCCCCCCCCCC/C=C/[C@@H](O)[C@H](C)NC(=O)CCCCCCC | inactive | inactive | 
CCCCCCCCCCCC/C=C/[C@@H](O)[C@@H](C)NC(=O)c1ccc(OCCCCCC)cc1 |  |  | inhibition (Neutral ceramidase): inactive; inhibition [1]: inactive
CCCCCCCCCCCCCC[C@@H](O)[C@@H](C)N | inactive | inactive | 
CCCCCCCCCCCCCC[C@@H](O)[C@H](C)N | inactive | inactive | 
CCCCCCCCCCCC/C=C/[C@H](O)[C@@H](C)NC(=O)CBr | inactive | inactive | 
CCCCCCCCCCCC/C=C/[C@@H](O)[C@@H](C)NC(=O)C(C)(C)C | inactive | inactive | 
CCCCCCCCCCCCCC[C@H](O)[C@H](C)NC(=O)CCCCCCC | inactive | inactive | 
CCCCCCCCCCCCCC[C@@H](O)[C@H](C)NC(=O)C(C)(C)C | inactive | inactive | 
CCCCCCCCCCCCCC[C@H](O)[C@@H](C)NC(=O)c1ccc(CCCCCCC)cc1 | inactive | inactive | 
CCCCCCCCCCCC/C=C/[C@@H](O)[C@@H](C)NC(=O)c1ccc(CC)cc1 |  |  | inhibition (Neutral ceramidase): inactive; inhibition [1]: inactive
CCCCCCCCCCCC/C=C/[C@@H](O)[C@@H](C)NC(=O)c1ccc(OCCCCC)cc1 |  |  | inhibition (Neutral ceramidase): inactive; inhibition [1]: inactive
CCCCCCCCCCCC/C=C/[C@@H](O)[C@@H](C)NC(=O)c1ccc(OCCOCCOC)cc1 |  |  | inhibition (Neutral ceramidase): inactive; inhibition [1]: inactive
CCCCCCCCCCCC/C=C/[C@H](O)[C@H](C)NC(=O)C(C)(C)C | inactive | inactive | 
CCCCCCCCCCCCCC[C@@H](O)[C@H](C)NC(=O)c1ccc(CCCCCCC)cc1 | inactive | inactive | 
CCCCCCCCCCCC/C=C/[C@H](O)[C@H](C)NC(=O)CCCCCCC | inactive | inactive | 

Structure (SMILES) | inhibition [2] | inhibition [3] | other results
CCCCCCCCCCCC/C=C/[C@@H](O)[C@@H](C)NC(=O)c1ccc(OCOC)cc1 |  |  | inhibition (Neutral ceramidase): inactive; inhibition [1]: inactive
CCCCCCCCCCCC/C=C/[C@@H](O)[C@@H](C)NC(=O)CBr | inactive | inactive | 
CCCCCCCCCCCCCC[C@H](O)[C@H](C)N | inactive | inactive | 
CCCCCCCCCCCC/C=C/[C@H](O)[C@@H](C)N | inactive | inactive | 
CCCCCCCCCCCCCC[C@@H](O)[C@@H](C)NC(=O)C(C)(C)C | inactive | inactive | 
CCCCCCCCCCCCCC[C@@H](O)[C@@H](C)NC(=O)CCCCCCC | inactive | inactive | 
CCCCCCCCCCCCCC[C@@H](O)[C@@H](C)NC(=O)CBr | inactive | inactive | 
CCCCCCCCCCCC/C=C/[C@@H](O)[C@@H](C)NC(=O)c1ccccc1 |  |  | inhibition (Neutral ceramidase): inactive; inhibition [1]: inactive
CCCCCCCCCCCC/C=C/[C@@H](O)[C@H](C)NC(=O)CBr | inactive | inactive | 
CCCCCCCCCCCCCC[C@H](O)[C@H](C)NC(=O)C(C)(C)C | inactive | inactive | 
CCCCCCCCCCCC/C=C/[C@H](O)[C@H](C)N | inactive | inactive | 
CCCCCCCCCCCC/C=C/[C@@H](O)[C@@H](C)N | inactive | inactive | 
CCCCCCCCCCCC/C=C/[C@@H](O)[C@H](C)NC(=O)C(C)(C)C | inactive | inactive | 
CCCCCCCCCCCC/C=C/[C@@H](O)[C@H](C)N | inactive | inactive | 
CCCCCCCCCCCC/C=C/[C@H](O)[C@@H](C)NC(=O)CCCCCCC | inactive | inactive | 
CCCCCCCCCCCC/C=C/[C@@H](O)[C@H](C)NC(=O)c1ccc(CCCCCCC)cc1 | inactive | inactive | 
CCCCCCCCCCCCCC[C@H](O)[C@@H](C)NC(=O)C(C)(C)C | inactive | inactive | 
CCCCCCCCCCCC/C=C/[C@H](O)[C@@H](C)NC(=O)c1ccc(CCCCCCC)cc1 | inactive | inactive | 
CCCCCCCCCCCC/C=C/[C@@H](O)[C@@H](C)NC(=O)c1ccc(CCCCCC)cc1 |  |  | inhibition (Neutral ceramidase): inactive; inhibition [1]: inactive
CCCCCCCCCCCC/C=C/[C@@H](O)[C@@H](C)NC(=O)CCCCCCC |  |  | inhibition [4]: inactive; inhibition [5]: inactive
CCCCCCCCCCCCCC[C@@H](O)[C@H](C)NC(=O)CBr | inactive | inactive | 
CCCCCCCCCCCC/C=C/[C@H](O)[C@H](C)NC(=O)CBr | inactive | inactive | 
CCCCCCCCCCCC/C=C/[C@@H](O)[C@@H](C)NC(=O)c1ccc(OCCOCOC)cc1 |  |  | inhibition (Neutral ceramidase): inactive; inhibition [1]: inactive
CCCCCCCCCCCC/C=C/[C@@H](O)[C@@H](C)NC(=O)c1ccc(C(C)(C)C)cc1 |  |  | inhibition (Neutral ceramidase): inactive; inhibition [1]: inactive
CCCCCCCCCCCCCC[C@@H](O)[C@@H](C)NC(=O)c1ccc(CCCCCCC)cc1 | inactive | inactive | 
CCCCCCCCCCCCCC[C@@H](O)[C@H](C)NC(=O)CCCCCCC | inactive | inactive | 
